Results reported in ChEMBL document CHEMBL3861959, “Synthesis and antiproliferative evaluation of novel 2-(4H-1,2,4-triazole-3-ylthio)acetamide derivatives as inducers of apoptosis in cancer cells” (Eur J Med Chem, 2016).
In brackets after ≈: the same amount, converted by molar mass.

Tests used:
[1] = Antiviral activity against HIV2 ROD infected in human MT4 cells assessed as protection against virus-induced cytopathic effect after 5 days MTT assay; format: functional, cell-based, Human immunodeficiency virus type 2 (ISOLATE ROD); details: Human immunodeficiency virus 2, MT4, 120 h
Summary of the method: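 HIV-1 strain IIIB and HIV-2 strain ROD in MT-4 cells, MTT-based. Test compounds in serial five-fold dilutions, in triplicate wells run alongside mock-infected cells, with untreated infected and mock controls. MT-4 cells resuspended at 6 × 10^5 cells/mL. Absorbance read at 540 and 690 nm, median OD of three wells. EC50 is the 50% effective concentration.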

[2] = Cytotoxicity against human MT4 cells assessed as decrease in cell viability after 5 days by MTT assay; format: toxicity, cell-based
Summary of the method: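 MT-4 cells in mock-infected wells of the anti-HIV MTT setup. Compounds in serial five-fold dilutions in triplicate, cells at 6 × 10^5 cells/mL. Absorbance at 540 and 690 nm, median OD of three wells. CC50 is the concentration that lowers OD540 of the mock-infected control by 50%.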

[3] = Selectivity index, ratio of CC50 for human MT4 cells to EC50 for HIV1 3B; format: toxicity, cell-based; details: read-out: Ratio CC50/EC50
Summary of the method: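 HIV-1 IIIB and HIV-2 ROD tested in MT-4 cells by MTT. Serial fivefold dilutions of compound added to triplicate mock- and virus-infected wells. MT-4 cells at 6 × 10^5 cells/mL. Absorbance read at 540/690 nm; median OD of three wells used. CC50 is the concentration reducing mock-infected OD540 by 50%. […]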

[4] = Cytotoxicity against human CCRF-CEM cells assessed as cell growth at 10^-5 M after 48 hrs by SRB assay relative to control; format: functional; details: read-out: Activity
Summary of the method: (§1)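 NCI single-dose primary screen run under the US NCI protocol. Compounds tested at 10 µM across the 60-cell-line panel, with growth percent reported for each line.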

[5] = Cytotoxicity against human HL-60(TB) cells assessed as cell growth at 10^-5 M after 48 hrs by SRB assay relative to control; format: functional; details: HL-60, 48 h, read-out: Activity
Summary of the method: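 NCI-60 one-dose primary screen run by the US NCI under its protocol. Single concentration of 10 µM across the 60-line human tumour panel, which includes HL-60(TB). Read-out is growth percent for each cell line. Lines reduced to about 32% growth or less are taken forward to full-panel testing over a 5-log dose range.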

[6] = Cytotoxicity against human RPMI8226 cells assessed as cell growth at 10^-5 M after 48 hrs by SRB assay relative to control; format: functional; details: RPMI-8226, 48 h, read-out: Activity; summary of the method: as §1
[7] = Cytotoxicity against human HOP62 cells assessed as cell growth at 10^-5 M after 48 hrs by SRB assay relative to control; format: functional; details: HOP-62, 48 h, read-out: Activity; summary of the method: as §1
[8] = Cytotoxicity against human HOP92 cells assessed as cell growth at 10^-5 M after 48 hrs by SRB assay relative to control; format: functional; details: HOP-92, 48 h, read-out: Activity; summary of the method: as §1
[9] = Cytotoxicity against human NCI-H23 cells assessed as cell growth at 10^-5 M after 48 hrs by SRB assay relative to control; format: functional; details: NCI-H23, 48 h, read-out: Activity; summary of the method: as §1
[10] = Cytotoxicity against human NCI-H522 cells assessed as cell growth at 10^-5 M after 48 hrs by SRB assay relative to control; format: functional; details: NCI-H522, 48 h, read-out: Activity; summary of the method: as §1
[11] = Cytotoxicity against human COLO205 cells assessed as cell growth at 10^-5 M after 48 hrs by SRB assay relative to control; format: functional; details: COLO 205, 48 h, read-out: Activity; summary of the method: as §1
[12] = Cytotoxicity against human SW620 cells assessed as cell growth at 10^-5 M after 48 hrs by SRB assay relative to control; format: functional; details: SW-620, 48 h, read-out: Activity
Summary of the method: (§2)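 Single-dose NCI 60-cell-line screen run under the US NCI protocol. Compounds tested at 10 µM. Read-out is growth percent for each cell line.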

[13] = Cytotoxicity against human SF295 cells assessed as cell growth at 10^-5 M after 48 hrs by SRB assay relative to control; format: functional; details: SF-295, 48 h, read-out: Activity; summary of the method: as §1
[14] = Cytotoxicity against human SF539 cells assessed as cell growth at 10^-5 M after 48 hrs by SRB assay relative to control; format: functional; details: SF-539, 48 h, read-out: Activity; summary of the method: as §2
[15] = Cytotoxicity against human SNB75 cells assessed as cell growth at 10^-5 M after 48 hrs by SRB assay relative to control; format: functional; details: SNB-75, 48 h, read-out: Activity; summary of the method: as §2
[16] = Cytotoxicity against human MALME-3M cells assessed as cell growth at 10^-5 M after 48 hrs by SRB assay relative to control; format: functional; details: read-out: Activity; summary of the method: as §1
[17] = Cytotoxicity against human MDA-MB-435 cells assessed as cell growth at 10^-5 M after 48 hrs by SRB assay relative to control; format: functional; details: MDA-MB-435, 48 h, read-out: Activity; summary of the method: as §1
[18] = Cytotoxicity against human SK-MEL-2 cells assessed as cell growth at 10^-5 M after 48 hrs by SRB assay relative to control; format: functional; details: SK-MEL-2, 48 h, read-out: Activity; summary of the method: as §2
[19] = Cytotoxicity against human IGROV1 cells assessed as cell growth at 10^-5 M after 48 hrs by SRB assay relative to control; format: functional; details: IGROV-1, 48 h, read-out: Activity; summary of the method: as §1
[20] = Cytotoxicity against human OVCAR3 cells assessed as cell growth at 10^-5 M after 48 hrs by SRB assay relative to control; format: functional; details: OVCAR-3, 48 h, read-out: Activity; summary of the method: as §1
[21] = Cytotoxicity against human OVCAR4 cells assessed as cell growth at 10^-5 M after 48 hrs by SRB assay relative to control; format: functional; details: OVCAR-4, 48 h, read-out: Activity; summary of the method: as §1
[22] = Cytotoxicity against human OVCAR5 cells assessed as cell growth at 10^-5 M after 48 hrs by SRB assay relative to control; format: functional; details: OVCAR-5, 48 h, read-out: Activity; summary of the method: as §1
[23] = Cytotoxicity against human 786-0 cells assessed as cell growth at 10^-5 M after 48 hrs by SRB assay relative to control; format: functional; details: 786-0, 48 h, read-out: Activity; summary of the method: as §1
[24] = Cytotoxicity against human ACHN cells assessed as cell growth at 10^-5 M after 48 hrs by SRB assay relative to control; format: functional; details: read-out: Activity; summary of the method: as §1
[25] = Cytotoxicity against human UO31 cells assessed as cell growth at 10^-5 M after 48 hrs by SRB assay relative to control; format: functional; details: UO-31, 48 h, read-out: Activity; summary of the method: as §2
[26] = Cytotoxicity against human PC3 cells assessed as cell growth at 10^-5 M after 48 hrs by SRB assay relative to control; format: functional; details: PC-3, 48 h, read-out: Activity; summary of the method: as §1
[27] = Cytotoxicity against human DU145 cells assessed as cell growth at 10^-5 M after 48 hrs by SRB assay relative to control; format: functional; details: DU-145, 48 h, read-out: Activity; summary of the method: as §1
[28] = Cytotoxicity against human T47D cells assessed as cell growth at 10^-5 M after 48 hrs by SRB assay relative to control; format: functional; details: read-out: Activity; summary of the method: as §2
[29] = Cytotoxicity against human MDA-MB-468 cells assessed as cell growth at 10^-5 M after 48 hrs by SRB assay relative to control; format: functional; details: MDA-MB-468, 48 h, read-out: Activity; summary of the method: as §1

In the case of `Cc1ccc(C(C)C)c(OCc2nnc(SCC(=O)Nc3ccc(S(N)(=O)=O)cc3)n2Cc2ccccc2)c1`, the EC50 [1] is reported as greater than 13 µg/mL, the CC50 at 120 h [2] is reported as 13 µg/mL (≈ 23 µM) and the selectivity ratio [3] is reported as less than 1. For the same molecule, the growth at 10 µM [4] was 35.6%, the growth at 10 µM [5] was 68.2% and the growth at 10 µM [6] was 40.8%. It also gave a growth at 10 µM [7] of 79.1%, a growth at 10 µM [8] of 75.2% and a growth at 10 µM [9] of 63.8%. For the same molecule, the growth at 10 µM [10] was 75.3%, the growth at 10 µM [11] was 90.2% and the growth at 10 µM [12] was 91.7%. For the same molecule, the growth at 10 µM [13] was 70.7%, the growth at 10 µM [14] was 89.5% and the growth at 10 µM [15] was 93.8%. The growth at 10 µM [16] was 84.3%, the growth at 10 µM [17] was 76.2% and the growth at 10 µM [18] was 80.9%. The growth at 10 µM [19] was 90.1%, the growth at 10 µM [20] was 74.7% and the growth at 10 µM [21] was 88.8%. It also gave a growth at 10 µM [22] of 99.4%, a growth at 10 µM [23] of 92.3% and a growth at 10 µM [24] of 76%. For the same molecule, the growth at 10 µM [25] was 42.7%, the growth at 10 µM [26] was 31.1% and the growth at 10 µM [27] was 82.3%. The growth at 10 µM [28] was 33.3% and the growth at 10 µM [29] was 70.5%.
For `CC(=O)Nc1ccc(OCc2nnc(SCC(=O)Nc3ccc(Br)cc3)n2Cc2ccccc2)cc1`, the EC50 [1] was greater than 3.99 µg/mL, the CC50 at 120 h [2] was no less than 3.99 µg/mL and the selectivity ratio [3] was no more than 1. For the same molecule, the growth at 10 µM [4] was 56.3%, the growth at 10 µM [5] was 63.8% and the growth at 10 µM [6] was 72.2%. It also gave a growth at 10 µM [7] of 90.3%, a growth at 10 µM [8] of 70.9% and a growth at 10 µM [9] of 75.2%. The growth at 10 µM [10] was 71.2%, the growth at 10 µM [11] was 105% and the growth at 10 µM [12] was 59%. The growth at 10 µM [13] was 80.2%, the growth at 10 µM [14] was 92.8% and the growth at 10 µM [15] was 103%. The growth at 10 µM [16] was 93.8%, the growth at 10 µM [17] was 66% and the growth at 10 µM [18] was 72.2%. For the same molecule, the growth at 10 µM [19] was 83.2%, the growth at 10 µM [20] was 102% and the growth at 10 µM [21] was 101%. The growth at 10 µM [22] was 92%, the growth at 10 µM [23] was 91.1% and the growth at 10 µM [24] was 58.6%. The growth at 10 µM [25] was 52.8%, the growth at 10 µM [26] was 54.2% and the growth at 10 µM [27] was 72.6%. It also gave a growth at 10 µM [28] of 69.6% and a growth at 10 µM [29] of 77.8%.
Molecule `Cc1ccc(C(C)C)c(OCc2nnc(SCC(=O)Nc3ccc(Cl)cc3)n2Cc2ccccc2)c1` has an EC50 [1] greater than 65.9 µg/mL, a CC50 at 120 h [2] of 65.9 µg/mL (≈ 126 µM) and a selectivity ratio [3] of less than 1. It also gave a growth at 10 µM [4] of 72.7%, a growth at 10 µM [5] of 83.9% and a growth at 10 µM [6] of 83.8%. For the same molecule, the growth at 10 µM [7] was 81.2%, the growth at 10 µM [8] was 78% and the growth at 10 µM [9] was 80.6%. The growth at 10 µM [10] was 90.4%, the growth at 10 µM [11] was 78.2% and the growth at 10 µM [12] was 65.9%. For the same molecule, the growth at 10 µM [13] was 88.1%, the growth at 10 µM [14] was 85.4% and the growth at 10 µM [15] was 93.6%. For the same molecule, the growth at 10 µM [16] was 75.6%, the growth at 10 µM [17] was 103% and the growth at 10 µM [18] was 108%. For the same molecule, the growth at 10 µM [19] was 69.4%, the growth at 10 µM [20] was 63.9% and the growth at 10 µM [21] was 33.4%. The growth at 10 µM [22] was 93.2%, the growth at 10 µM [23] was 38.9% and the growth at 10 µM [24] was 41.6%. The growth at 10 µM [25] was 53.6%, the growth at 10 µM [26] was 71.9% and the growth at 10 µM [27] was 90.5%. For the same molecule, the growth at 10 µM [28] was 78.6% and the growth at 10 µM [29] was 72.3%.
